Laboratory results taken from ChEMBL document CHEMBL4219021, “Discovery of a Small-Molecule Degrader of Bromodomain and Extra-Terminal (BET) Proteins with Picomolar Cellular Potencies and Capable of Achieving Tumor Regression” (J Med Chem, 2018).
Active and inactive are the calls of the source. The calls are words filed in the database; no cut-off is given here.

Legend:
[1] = target: T1, Bromodomain-containing protein 2 (Homo sapiens, UniProt P25440); experiment: Inhibition of FAM-labeled ZBA248 binding to recombinant N-terminal His6-tagged BRD2 bromodomain 1 (72 to 205 residues) (unknown origin) expressed in Escherichia coli Rosetta2 DE3 after 30 mins by fluorescence polarization assay
[2] = target: T1, Bromodomain-containing protein 2; experiment: Inhibition of FAM-labeled ZBA248 binding to recombinant N-terminal His6-tagged BRD2 bromodomain 2 (349 to 460 residues) (unknown origin) expressed in Escherichia coli Rosetta2 DE3 after 30 mins by fluorescence polarization assay
[3] = target: T2, Bromodomain-containing protein 3 (Homo sapiens, UniProt Q15059); experiment: Inhibition of FAM-labeled ZBA248 binding to recombinant N-terminal His6-tagged BRD3 bromodomain 1 (24 to 144 residues) (unknown origin) expressed in Escherichia coli Rosetta2 DE3 after 30 mins by fluorescence polarization assay
[4] = target: T2, Bromodomain-containing protein 3; experiment: Inhibition of FAM-labeled ZBA248 binding to recombinant N-terminal His6-tagged BRD3 bromodomain 2 (306 to 417residues) (unknown origin) expressed in Escherichia coli Rosetta2 DE3 after 30 mins by fluorescence polarization assay
[5] = target: T3, Bromodomain-containing protein 4 (Homo sapiens, UniProt O60885); experiment: Inhibition of FAM-labeled ZBA248 binding to recombinant N-terminal His6-tagged BRD4 bromodomain 1 (44 to 168 residues) (unknown origin) expressed in Escherichia coli Rosetta2 DE3 after 30 mins by fluorescence polarization assay
[6] = target: T3, Bromodomain-containing protein 4; experiment: Inhibition of FAM-labeled ZBA248 binding to recombinant N-terminal His6-tagged BRD4 bromodomain 2 (333 to 460 residues) (unknown origin) expressed in Escherichia coli Rosetta2 DE3 after 30 mins by fluorescence polarization assay
RS4-11 [7] = experiment: Cytotoxicity against human RS4:11 cells assessed as cell growth inhibition after 4 days by WST-8 assay; assay type: functional, cell-based; conditions: RS4-11, 96 h
MOLM-13 [8] = experiment: Cytotoxicity against human MOLM13 cells assessed as cell growth inhibition after 4 days by WST-8 assay; assay type: functional, cell-based; conditions: MOLM-13, 96 h
[9] = target: T4, Protein cereblon/Bromodomain-containing protein 4/Cullin-4A (Homo sapiens) (UniProt O60885+Q96SW2+Q13619); experiment: Induction of cereblon/cullin 4A-mediated BRD4 degradation in human RS4:11 cells at 30 to 1000 nM after 24 hrs by Western blot method; assay type: cell-based
How it was run: (§1)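 Western blot of RS4;11 cells (2 × 10⁶ cells/well) in RPMI 1640 with 10% FBS, 37 °C, 5% CO₂, used within three months of thawing. Compound exposure was 3 h or 24 h at the indicated concentrations. Cells were lysed in RIPA with protease inhibitors, and BRD2, BRD3 and BRD4 were detected with specific antibodies, with GAPDH as loading control.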

[10] = target: T5, Protein cereblon/Bromodomain-containing protein 2/Cullin-4A (Homo sapiens) (UniProt P25440+Q96SW2+Q13619); experiment: Induction of cereblon/cullin 4A-mediated BRD2 degradation in human RS4:11 cells at 30 to 1000 nM after 24 hrs by Western blot method; assay type: cell-based
How it was run: (§2)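 RS4;11 cells (2 × 10⁶/well) treated for 24 h at the indicated concentrations. Lysed in RIPA with protease inhibitors and immunoblotted for BRD2, BRD3, BRD4, c-Myc and PARP, with GAPDH as loading control.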

[11] = target: T6, Protein cereblon/Bromodomain-containing protein 3/Cullin-4A (Homo sapiens) (UniProt Q15059+Q96SW2+Q13619); experiment: Induction of cereblon/cullin 4A-mediated BRD3 degradation in human RS4:11 cells at 30 to 1000 nM after 24 hrs by Western blot method; assay type: cell-based; how it was run: as §1
[12] = target: T6, Protein cereblon/Bromodomain-containing protein 3/Cullin-4A (Homo sapiens); experiment: Induction of cereblon/cullin 4A-mediated BRD3 degradation in human RS4:11 cells at 100 to 300 nM after 3 hrs by Western blot method; assay type: cell-based
How it was run: (§3)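 RS4;11 cells (2 × 10⁶/well) treated for 3 h at the indicated concentrations. Lysed in RIPA with protease inhibitors and immunoblotted for BRD2, BRD3 and BRD4 with specific antibodies.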

[13] = target: T4, Protein cereblon/Bromodomain-containing protein 4/Cullin-4A (Homo sapiens); experiment: Induction of cereblon/cullin 4A-mediated BRD4 degradation in human RS4:11 cells at 100 to 300 nM after 3 hrs by Western blot method; assay type: cell-based; how it was run: as §1
[14] = target: T5, Protein cereblon/Bromodomain-containing protein 2/Cullin-4A (Homo sapiens); experiment: Induction of cereblon/cullin 4A-mediated BRD2 degradation in human RS4:11 cells at 100 to 300 nM after 3 hrs by Western blot method; assay type: cell-based; how it was run: as §3
RS4-11 [15] = experiment: Induction of cell cycle arrest in human RS4:11 cells after 24 hrs by propidium iodide staining based flow cytometry; assay type: functional
How it was run: (§4)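 RS4;11 or MOLM-13 cells treated with compound for 24 h, then analyzed by flow cytometry. Cell cycle read by propidium iodide staining and apoptosis by annexin V/propidium iodide staining.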

MOLM-13 [16] = experiment: Induction of cell cycle arrest in human MOLM13 cells after 24 hrs by propidium iodide staining based flow cytometry; assay type: functional; how it was run: as §4
RS4-11 [17] = experiment: Induction of apoptosis in human RS4:11 cells at 30 to 300 nM after 24 hrs by Annexin-V/propidium iodide staining based flow cytometry; assay type: functional, cell-based; how it was run: as §4
MOLM-13 [18] = experiment: Induction of apoptosis in human MOLM13 cells at 30 to 300 nM after 24 hrs by Annexin-V/propidium iodide staining based flow cytometry; assay type: functional, cell-based; how it was run: as §4
Homo sapiens = species: Homo sapiens; experiment: Induction of cereblon/cullin 4A-mediated BET degradation in human RS4:11 cells assessed as downregulation of c-myc protein level at 300 to 1000 nM after 24 hrs by Western blot method; assay type: cell-based; how it was run: as §2

T1 sequence (P25440 whole entry, the tested form may be a part): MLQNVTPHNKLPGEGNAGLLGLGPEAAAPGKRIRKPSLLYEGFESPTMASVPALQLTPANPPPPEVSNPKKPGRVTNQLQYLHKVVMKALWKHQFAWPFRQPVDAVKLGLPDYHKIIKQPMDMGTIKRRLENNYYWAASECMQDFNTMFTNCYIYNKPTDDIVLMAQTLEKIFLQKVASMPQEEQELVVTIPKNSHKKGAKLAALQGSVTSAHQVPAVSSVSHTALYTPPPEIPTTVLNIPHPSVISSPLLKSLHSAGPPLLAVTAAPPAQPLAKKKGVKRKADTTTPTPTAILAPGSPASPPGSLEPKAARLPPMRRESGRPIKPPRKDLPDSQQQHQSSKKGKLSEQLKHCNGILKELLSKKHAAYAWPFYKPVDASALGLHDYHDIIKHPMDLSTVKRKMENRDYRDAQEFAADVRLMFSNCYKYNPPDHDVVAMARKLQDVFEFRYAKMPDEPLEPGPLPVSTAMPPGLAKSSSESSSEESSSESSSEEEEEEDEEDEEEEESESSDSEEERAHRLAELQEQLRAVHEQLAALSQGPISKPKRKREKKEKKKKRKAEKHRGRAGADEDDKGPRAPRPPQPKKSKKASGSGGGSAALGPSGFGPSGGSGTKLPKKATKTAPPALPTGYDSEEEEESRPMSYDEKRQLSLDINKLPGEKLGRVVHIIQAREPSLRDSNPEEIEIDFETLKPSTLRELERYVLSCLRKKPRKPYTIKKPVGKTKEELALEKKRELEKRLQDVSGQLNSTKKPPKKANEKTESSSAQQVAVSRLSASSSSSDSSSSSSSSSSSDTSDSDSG
T2 sequence (Q15059 whole entry, the tested form may be a part): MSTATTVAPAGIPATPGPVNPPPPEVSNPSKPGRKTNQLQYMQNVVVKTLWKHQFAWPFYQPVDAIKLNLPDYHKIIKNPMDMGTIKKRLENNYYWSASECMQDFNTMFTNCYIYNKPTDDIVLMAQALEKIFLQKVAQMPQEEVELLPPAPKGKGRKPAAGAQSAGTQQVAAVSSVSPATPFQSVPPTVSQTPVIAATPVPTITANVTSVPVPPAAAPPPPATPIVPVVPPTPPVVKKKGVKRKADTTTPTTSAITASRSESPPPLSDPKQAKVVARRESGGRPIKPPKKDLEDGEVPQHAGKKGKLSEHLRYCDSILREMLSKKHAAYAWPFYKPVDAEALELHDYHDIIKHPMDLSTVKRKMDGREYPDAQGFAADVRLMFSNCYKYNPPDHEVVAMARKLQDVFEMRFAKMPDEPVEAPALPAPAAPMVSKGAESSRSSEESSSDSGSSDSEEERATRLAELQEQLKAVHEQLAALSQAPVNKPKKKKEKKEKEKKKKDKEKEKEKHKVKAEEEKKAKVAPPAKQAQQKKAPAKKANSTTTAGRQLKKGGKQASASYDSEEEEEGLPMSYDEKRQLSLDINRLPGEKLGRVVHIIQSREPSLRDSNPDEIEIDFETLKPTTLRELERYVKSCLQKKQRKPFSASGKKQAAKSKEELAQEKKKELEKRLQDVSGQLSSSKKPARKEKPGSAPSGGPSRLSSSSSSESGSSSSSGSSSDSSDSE
T6 sequence (Q13619 whole entry, looked up): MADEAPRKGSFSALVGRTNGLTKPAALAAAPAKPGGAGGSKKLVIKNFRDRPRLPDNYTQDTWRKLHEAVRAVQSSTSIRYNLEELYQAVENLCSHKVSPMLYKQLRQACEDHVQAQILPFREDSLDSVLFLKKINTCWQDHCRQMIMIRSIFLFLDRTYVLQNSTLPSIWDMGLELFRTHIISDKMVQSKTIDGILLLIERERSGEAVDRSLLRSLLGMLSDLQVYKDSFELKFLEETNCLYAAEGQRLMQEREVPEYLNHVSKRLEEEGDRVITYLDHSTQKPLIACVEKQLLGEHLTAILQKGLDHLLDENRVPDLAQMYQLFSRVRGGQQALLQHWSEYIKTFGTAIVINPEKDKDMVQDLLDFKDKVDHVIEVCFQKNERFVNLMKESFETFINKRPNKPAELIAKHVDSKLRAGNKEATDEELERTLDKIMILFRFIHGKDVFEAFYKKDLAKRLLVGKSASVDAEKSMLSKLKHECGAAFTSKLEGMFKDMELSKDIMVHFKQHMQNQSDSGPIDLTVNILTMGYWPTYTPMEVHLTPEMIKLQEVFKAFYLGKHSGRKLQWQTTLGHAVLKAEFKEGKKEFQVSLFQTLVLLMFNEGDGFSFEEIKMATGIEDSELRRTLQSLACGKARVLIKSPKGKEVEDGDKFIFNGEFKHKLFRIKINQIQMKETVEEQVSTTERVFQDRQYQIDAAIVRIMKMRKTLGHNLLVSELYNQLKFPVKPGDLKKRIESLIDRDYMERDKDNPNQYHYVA
T6 sequence (Q15059 whole entry, looked up): as the sequence (Q15059 whole entry, the tested form may be a part) above
T6 sequence (Q96SW2 whole entry, looked up): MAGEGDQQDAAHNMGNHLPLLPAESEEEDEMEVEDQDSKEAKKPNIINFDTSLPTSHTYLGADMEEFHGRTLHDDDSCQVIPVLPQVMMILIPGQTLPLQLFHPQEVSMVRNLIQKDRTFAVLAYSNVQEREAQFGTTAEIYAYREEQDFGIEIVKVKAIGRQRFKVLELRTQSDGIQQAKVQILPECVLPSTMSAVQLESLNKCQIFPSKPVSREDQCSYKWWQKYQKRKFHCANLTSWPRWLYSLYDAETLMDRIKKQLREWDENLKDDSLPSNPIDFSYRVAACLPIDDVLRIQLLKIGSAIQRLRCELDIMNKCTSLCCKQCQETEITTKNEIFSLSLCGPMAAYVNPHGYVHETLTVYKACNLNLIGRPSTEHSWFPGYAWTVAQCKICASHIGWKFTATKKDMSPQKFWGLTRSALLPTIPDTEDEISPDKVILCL
T5 sequence (P25440 whole entry, looked up): as the sequence (P25440 whole entry, the tested form may be a part) above
T5 sequence (Q13619 whole entry, looked up): as the sequence (Q13619 whole entry, looked up) above
T5 sequence (Q96SW2 whole entry, looked up): as the sequence (Q96SW2 whole entry, looked up) above

CCn1nc(C2CC2)cc1Nc1nc(C(=O)NC)nc2[nH]c3cc(-c4c(C)noc4C)c(OC)cc3c12
IC50 [1]: 3.1 nM | Ki [1]: 0.9 nM | IC50 [2]: 3.9 nM | Ki [2]: 0.27 nM | IC50 [3]: 6.6 nM | Ki [3]: 0.18 nM | IC50 [4]: 1.9 nM | Ki [4]: 0.21 nM | IC50 [5]: 7 nM | Ki [5]: 0.5 nM | IC50 [6]: 7 nM | Ki [6]: 1 nM | IC50 (RS4-11 [7]): 24.1 nM | IC50 (MOLM-13 [8]): 25.6 nM | Activity [9]: inactive | Activity [10]: inactive | Activity [11]: inactive | Activity [12]: inactive | Activity [13]: inactive | Activity [14]: inactive | Activity (RS4-11 [15]): Dose-dependent effect | Activity (MOLM-13 [16]): Dose-dependent effect | Activity (RS4-11 [17]): inactive | Activity (MOLM-13 [18]): inactive | Activity (Homo sapiens): Active
